Here are results for 3 compounds from ChEMBL document CHEMBL4665829, “Synthesis, Structure-Activity Relationship, and Antimalarial Efficacy of 6-Chloro-2-arylvinylquinolines” (J Med Chem, 2020).

Series [1] deals with Plasmodium falciparum. Description: Antiplasmodial activity against synchronized chloroquine-resistant Plasmodium falciparum Dd2 reduction in microbial growth at 50 nM treated with compound at 42 hrs post infection measured after 12 hrs by YOYO-1 staining-based flow cytometric analysis. It is filed as functional, organism-based. The method, boiled down: (§1)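 Dd2 cultures tightly synchronized by magnetic separation and sorbitol were dosed at 5 × EC50 at 6, 18, 30 or 42 h post-invasion. Controls: DHA 50 nM, atovaquone 6.6 nM, DMSO 0.1%. Sampled every 12 h for Giemsa thin smears and for flow cytometry: glutaraldehyde/paraformaldehyde fixation, Triton permeabilization, RNAse, 500 nM YOYO-1, 500,000 events/sample. Three independent biological replicates.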
In general terms: Flow cytometry measures light scatter and fluorescence of single cells or particles in a stream.

Series [2] has as its system Plasmodium falciparum. Kind of series: Antiplasmodial activity against synchronized chloroquine-resistant Plasmodium falciparum Dd2 reduction in microbial growth at 50 nM treated with compound at 42 hrs post infection measured after 12 hrs by Giemsa staining-based microscopic analysis. It is filed as functional, organism-based. The method, boiled down: as §1
Series [3] has as its system Plasmodium falciparum. Description: Antiplasmodial activity against synchronous gametocyte early stage of Plasmodium falciparum 3D7 harboring luc7 incubated for 72 hrs by ONE-Glo luciferase assay. It is filed as functional, organism-based. The following applies: 3D7, 72 h. The method, boiled down:
(§2)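 Gametocytes of P. falciparum 3D7 luc7 induced by nutrient starvation, cultured in heparin medium to remove asexual stages, Percoll-purified as early (II–III) or late (IV–V) stage. 50,000 gametocytes/well exposed 72 h to a 19-point gradient, 0.038 nM–10 μM. ONE-Glo luciferase read after 5 min. EC50 by nonlinear curve fit; three experiments.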

Series [4] concerns Plasmodium falciparum. Kind of series: Parasiticidal activity against chloroquine-resistant Plasmodium falciparum Dd2 infected in RBC assessed as reduction in parasitemia at 50 nM incubated for 6 to 48 hrs followed by compound washout and then incubated for 96 hrs by Giemsa staining based microscopic analysis. It is filed as functional, organism-based. The following applies: time hrs 6-48. The method, boiled down:
(§3)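 Controls: 0.15% DMSO, DHA 50 nM, atovaquone 6.6 nM. Drug removed by three RPMI washes, then parasitemia followed daily for 96 h by Giemsa thin smears. Three independent biological replicates.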

The test system of series [5] is Plasmodium falciparum. Kind of series: Antiplasmodial activity against synchronous gametocyte late stage of Plasmodium falciparum 3D7 harboring luc7 incubated for 72 hrs by ONE-Glo luciferase assay. The series is classed as functional, organism-based. The following applies: 3D7, 72 h. The method, boiled down: as §2
Series [6] relates to Plasmodium falciparum. Kind of series: Antiplasmodial activity against synchronized chloroquine-resistant Plasmodium falciparum Dd2 reduction in microbial growth 5 times of EC50 treated with compound at 6 to 30 hrs post infection measured after 12 hrs by YOYO-1 staining-based flow cytometric analysis. The series is classed as functional, organism-based. The method, boiled down: as §1

For series [7], the system named is Plasmodium falciparum. Kind of series: Antiplasmodial activity against synchronized chloroquine-resistant Plasmodium falciparum Dd2 reduction in microbial growth at 5 times of EC50 treated with compound at 42 hrs post infection measured after 12 hrs by Giemsa staining-based microscopic analysis. It is filed as functional, organism-based. The gist of the method: as §1

A short description of series [8]: Stability of compound in mouse liver microsomes assessed as parent compound remaining at 1 uM after 60 mins in presence of NADPH by LC-MS analysis. The series is classed as ADME, Microsome. To be noted: 1 h. The gist of the method: (§4)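 Mouse liver microsomes (0.5 mg/mL final protein) in 0.1 M phosphate, pH 7.4, with compound at 1 μM, 37 °C with shaking. Aliquots were quenched in cold acetonitrile and centrifuged; LC–MS gave parent peak area at 60 min relative to 0 min.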
For orientation: Liver microsomes are vesicles of endoplasmic reticulum, rich in cytochrome P450 enzymes.

The nature of series [9]: Toxicity in BALB/c mouse infected with Plasmodium berghei ANKA expressing luciferase assessed as hypotrichosis at 25 to 100 mg/kg, po for 4 days measured up to 30 days. The series is classed as organism-based. To be noted: in vivo, 96 h, dose 25-100 mg/kg, time 4 day. The gist of the method: (§5)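 Female BALB/c mice (10 weeks, ~20 g), five per group, were inoculated i.p. with 10⁶ P. berghei ANKA 676m1cl1-parasitized RBC. Oral gavage in 2% methylcellulose/0.5% Tween 80, once daily for 4 days starting 4 h post-infection, against a vehicle control. Tail-blood Giemsa smears from day 4. Signs and body weight were followed. Sacrifice at 40% parasitemia; cure meant a negative smear at day 30. Kaplan–Meier, log-rank.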

Series [10] relates to Plasmodium falciparum. Kind of series: Induction of morphological changes in chloroquine-resistant Plasmodium falciparum Dd2 assessed as appearance of membrane-bound structure at 5 times of EC50 measured after 1.5 to 12 hrs by TEM analysis. It is filed as functional, organism-based. The following applies: time hrs 1.5-12. The gist of the method: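 Fixed in 2% paraformaldehyde/2.5% glutaraldehyde in cacodylate pH 7.4, post-fixed in 1% OsO₄, en bloc 1% uranyl acetate, ethanol-dehydrated, Eponate-embedded. 95 nm sections stained with uranyl acetate/lead citrate for TEM.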

In series [11] the test system is Hemozoin. Kind of series: Inhibition of beta-hematin formation at 12.5 to 200 uM after 16 hrs by inverted microscopic analysis. The following applies: dose microM 12.5-200, time 16.0 hrs. The method, boiled down: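 Hemin (2 mM stock in 0.1 M NaOH; 100 μM final), propionate buffer pH 5.2 and sonicated phosphatidylcholine were incubated with a compound concentration series for 16 h at 37 °C with gentle shaking. Crystals were imaged by inverted microscope before quenching with 7.5% SDS in bicarbonate, pH 9.1. Free hemin was measured at 405 nm against a 0–16 μM calibration. Three independent experiments.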

Series [12] is described as follows: Intrinsic clearance in mouse liver microsomes assessed as parent compound at 1 uM after 60 mins in presence of NADPH by LC-MS analysis. It is filed as ADME, Microsome. The gist of the method: as §4
Series [13] concerns Plasmodium falciparum. Description: Antiplasmodial activity against chloroquine-resistant Plasmodium falciparum Dd2 infected in human erythrocytes assessed as reduction in microbial growth after 72 hrs by SYBR green I staining based fluorescence assay. It is filed as functional, organism-based. The following applies: Dd2, Erythrocyte. The gist of the method:
(§6)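 SYBR Green I assay: twofold serial dilutions on P. falciparum cultures at 1% parasitemia, 1% hematocrit, 37 °C, 5% CO₂, 72 h, max 0.1% DMSO. DMSO and CQ as growth and inhibition controls. Plates frozen at −80 °C, thawed, lysed in Tris/saponin/EDTA/Triton buffer with 0.01% SYBR Green I, 1 h dark at room temperature. Fluorescence read at 485 ex/530 em. EC50 by nonlinear dose–response fit.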

The subject of series [14] is HepG2. Kind of series: Cytotoxicity against human HepG2 cells assessed as reduction in cell viability after 48 hrs by MTS assay. The following applies: HepG2, 48 h. The series is classed as cell-based. The gist of the method:
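HepG2 cells were seeded at 2250 per well and grown 24 h at 37 °C, 5% CO₂. Serial dilutions starting at 25 μM were added for a further 48 h. MTS was then added for 3 h at 37 °C and absorbance read at 490 nm. EC₅₀ came from nonlinear dose–response fits.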
For orientation: Tetrazolium assays rely on reduction of a dye to a coloured formazan, in cell work by metabolically active cells.

Series [15] in a line: Toxicity in BALB/c mouse infected with Plasmodium berghei ANKA expressing luciferase assessed as reduction in weight at 25 to 100 mg/kg, po for 4 days measured up to 30 days. The series is classed as organism-based. The following applies: in vivo, 96 h, dose 25-100 mg/kg, time 4 day. The method, boiled down: as §5
Series [16] deals with Plasmodium berghei. Kind of series: Antiplasmodial activity against Plasmodium berghei ANKA expressing luciferase infected in BALB/c mouse assessed as mean survival days at 100 mg/kg, po for 4 days using monophosphate salt form of compound (reference value: 8 day). The series is classed as functional. The following applies: time 4 day.
Series [17] deals with Plasmodium berghei. Kind of series: Antiplasmodial activity against Plasmodium berghei ANKA expressing luciferase infected in Swiss Webster mouse at 100 mg/kg, po for 5 days using monophosphate salt form of compound by luminescence based assay. The series is classed as functional, organism-based. To be noted: time 5.0 day. The gist of the method:
(§7)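 Female Swiss Webster mice got 10³ RBC infected with luciferase-expressing P. berghei ANKA. From 48 h post-infection, groups of five were gavaged once daily for 5 days in 2% methylcellulose/0.5% Tween 80, against a vehicle control. On day 7, mice received 150 mg/kg D-luciferin in PBS, and bioluminescence was imaged by IVIS as a measure of parasite load.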

Series [18] can be described thus: Toxicity in BALB/c mouse infected with Plasmodium berghei ANKA expressing luciferase assessed as reduction in mobility at 25 to 100 mg/kg, po for 4 days measured up to 30 days. It is filed as organism-based. To be noted: in vivo, 96 h, dose 25-100 mg/kg, time 4 day. The gist of the method:
as §5

For series [19], the system named is Plasmodium falciparum. Kind of series: Antiplasmodial activity against synchronized chloroquine-resistant Plasmodium falciparum Dd2 reduction in microbial growth 5 times of EC50 treated with compound at 42 hrs post infection measured after 12 hrs by YOYO-1 staining-based flow cytometric analysis. It is filed as functional, organism-based. The gist of the method:
as §1

The test system of series [20] is Plasmodium falciparum. Description: Parasiticidal activity against chloroquine-resistant Plasmodium falciparum Dd2 infected in RBC assessed as reduction in parasitemia at 5 times of EC50 incubated for 6 to 48 hrs followed by compound washout and then incubated for 96 hrs by Giemsa staining based microscopic analysis. The series is classed as functional, organism-based. The following applies: time hrs 6-48. The method, boiled down:
as §3

Series [21] can be described thus: Selectivity index, ratio of EC50 for cytotoxicity against human HepG2 cells to antiplasmodial activity against chloroquine-resistant Plasmodium falciparum Dd2. It is filed as toxicity, cell-based. The following applies: read-out: Ratio EC50.
Series [22] deals with Plasmodium falciparum. Description: Antiplasmodial activity against synchronized chloroquine-resistant Plasmodium falciparum Dd2 reduction in microbial growth 5 times of EC50 treated with compound at 6 to 30 hrs post infection measured after 12 hrs by Giemsa staining-based microscopic analysis. The series is classed as functional, organism-based. The method, boiled down:
as §1

The subject of series [23] is Plasmodium falciparum. Description: Antiplasmodial activity against chloroquine-sensitive Plasmodium falciparum 3D7 infected in human erythrocytes assessed as reduction in microbial growth after 72 hrs by SYBR green I staining based fluorescence assay. It is filed as functional, organism-based. To be noted: 3D7, Erythrocyte. The method, boiled down: as §6
A short description of series [24]: Toxicity in BALB/c mouse infected with Plasmodium berghei ANKA expressing luciferase assessed as hunched posture at 25 to 100 mg/kg, po for 4 days measured up to 30 days. The following applies: in vivo, 96 h, dose 25-100 mg/kg, time 4 day. It is filed as organism-based. The gist of the method: as §5
Series [25] deals with Plasmodium berghei. Description: Antiplasmodial activity against Plasmodium berghei ANKA expressing luciferase infected in BALB/c mouse at 25 mg/kg, po for 4 days using monophosphate salt form of compound by Giemsa staining based microscopic analysis. The series is classed as functional, organism-based. The following applies: time 4.0 day. The method, boiled down: as §5

Series [26] in a line: Resistant index, ratio of EC50 for antiplasmodial activity against chloroquine-resistant Plasmodium falciparum Dd2 to antiplasmodial activity against chloroquine-sensitive Plasmodium falciparum 3D7. It is filed as functional.
Series [27] concerns Plasmodium berghei. Kind of series: Antiplasmodial activity against Plasmodium berghei ANKA expressing luciferase infected in Swiss Webster mouse at 25 mg/kg, po for 5 days using monophosphate salt form of compound by luminescence based assay. The following applies: time 5.0 day. It is filed as functional, organism-based. The method, boiled down: as §7
Series [28] can be described thus: Half life in mouse liver microsomes after 60 mins in presence of NADPH by LC-MS analysis. The series is classed as ADME, Microsome.
Series [29] can be described thus: Stability of compound in mouse liver microsomes assessed as parent compound remaining after 60 mins in presence of NADPH by LC-MS analysis. It is filed as ADME, Microsome. The following applies: read-out: Stabilty.

Molecules are shown by their SMILES. Calls of active or inactive are those of the source.

Broadly, the EC50 is the concentration needed to bring the measured effect to its halfway point. With `C[C@H]1[C@@H](O)O[C@@H]2O[C@@]3(C)CC[C@H]4[C@H](C)CC[C@@H]1[C@@]24OO3` [ARTENIMOL], the outcome in [1], in [2] and in series [4] was Active. Further, the figures for the EC50 in series [3] and in series [5] were 17.4 nM and 37.4 nM, respectively.
For the compound `CN(C)CCNc1cc(/C=C/c2ccc(C(F)(F)F)cc2)nc2ccc(Cl)cc12`, the outcome in series [6], in series [10], in series [17], in [20], in [22] and in series [25] was Active. In addition, the outcome in [27] was Active. In addition, the outcome in series [7] and in series [19] was inactive. Further, the Stabilty in [8] is given as 67.1%. The Activity entry in series [9], in series [15], in [18] and in series [24] was “Non-Toxic” throughout. The inhibition entry in series [11] was “inactive”. For the same compound, the CLH in series [12] came to 13.3 µL/min/mg. The EC50 in series [13] was 10.9 nM; in series [14], 11200 nM; in [3], 472 nM; in [23] it was 16.8 nM; in [5], 394 nM. In addition, the MSD in [16] was 30 days. For the same compound, the selectivity ratio in [21] came to 1030. Besides, the Ratio EC50 in series [26] is 0.6.
What is called half-life is the time needed for the level to fall by half in the phase considered. On to `CCN(CC)CCCC(C)Nc1cc(/C=C/c2ccc([N+](=O)[O-])cc2)nc2ccc(OC)cc12` (stereo not drawn), for which the Stabilty in series [8] worked out at 36.7%. The CLH in [12] came to 33.4 µL/min/mg. Besides, the EC50 in [13] turned out to be 67 nM; in [14], 7020 nM; in series [23], 119 nM. The half-life in series [28] came out at 56.2 min. In addition, in [21], the selectivity ratio is 105. In addition, the remaining at 1 h in [29] was determined as 47.8%. Further, in series [26], the Ratio EC50 was 0.6.
